Article PMC6605687 (The Journal of General Physiology, 2019)

What was measured:
Type in all cases: cell-based
rP2X2 Val70Vah = target: T1, rP2X2 Val70Vah (Rattus norvegicus, UniProt P49653); assay: Two-electrode voltage clamp, oocytes expressing rP2X2 Val70Vah
T1 sequence (P49653 1-472): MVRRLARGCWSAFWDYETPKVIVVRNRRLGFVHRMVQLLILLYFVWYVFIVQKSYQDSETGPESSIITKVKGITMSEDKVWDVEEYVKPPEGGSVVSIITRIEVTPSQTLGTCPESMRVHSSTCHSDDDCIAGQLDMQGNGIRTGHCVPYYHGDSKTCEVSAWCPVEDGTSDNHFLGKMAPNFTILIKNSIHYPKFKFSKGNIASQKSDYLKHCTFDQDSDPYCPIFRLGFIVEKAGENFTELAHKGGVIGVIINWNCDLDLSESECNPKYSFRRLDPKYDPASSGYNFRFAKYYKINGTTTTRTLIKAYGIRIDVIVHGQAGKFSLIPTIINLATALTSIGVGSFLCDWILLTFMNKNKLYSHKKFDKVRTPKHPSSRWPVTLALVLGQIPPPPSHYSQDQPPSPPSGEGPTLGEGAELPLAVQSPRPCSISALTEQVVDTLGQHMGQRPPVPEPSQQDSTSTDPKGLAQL

rP2X2 Val96Vah = target: T2, rP2X2 Val96Vah (Rattus norvegicus, UniProt P49653); assay: Two-electrode voltage clamp, oocytes expressing rP2X2 Val96Vah
T2 sequence (P49653 1-472): T1 sequence (P49653 1-472)
How it was run: (§1)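 The backbone ester was introduced by nonsense suppression. TAG-mutant rP2X2 mRNA was co-injected into Xenopus oocytes with tRNA enzymatically aminoacylated with 2-hydroxyisovaleric acid. Uncharged tRNA co-injection served as the negative control. After incubation at 18°C, two-electrode voltage clamp was done at −40 mV in ND96 (pH 7.4). ATP concentration-response data were normalised and Hill-fitted for EC50 and nH, given as mean ± SEM.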

rP2X2 Ile185Vah = target: T3, rP2X2 Ile185Vah (Rattus norvegicus, UniProt P49653); assay: Two-electrode voltage clamp, oocytes expressing rP2X2 Ile185Vah
T3 sequence (P49653 1-472): T1 sequence (P49653 1-472)
How it was run: as §1

In the case of `Nc1ncnc2c1ncn2[C@@H]1O[C@H](COP(=O)(O)OP(=O)(O)OP(=O)(O)O)[C@@H](O)[C@H]1O` [ATP, Adenosine 5′-triphosphate], the “Fold increase in EC50, Val70Vah versus WT” value (rP2X2 Val70Vah; Val70Vah compared with WT) is reported as “fourfold”, the EC50 (rP2X2 Val70Vah; Val70Vah, mean ± SEM) is reported as 120 ± 2 µM and the EC50 (rP2X2 Val96Vah) is reported as 27 ± 2 µM. For the same compound, the “Effect of Vah incorporation on EC50 (in words)” value (rP2X2 Val96Vah; Val96Vah compared with WT) was “did not affect the ATP EC50”, the “Fold increase in EC50 (decrease in sensitivity), Ile185Vah versus Ile185Val” value (rP2X2 Ile185Vah; Ile185Vah compared with Ile185Val) was 20 fold and the EC50 (rP2X2 Ile185Vah; Ile185Vah, mean ± SEM) was 460 ± 20 µM.
